Reference: ChEMBL document CHEMBL1268987, “Identification of 2-oxo-N-(phenylmethyl)-4-imidazolidinecarboxamide antagonists of the P2X(7) receptor” (Bioorg Med Chem Lett, 2010)
In brackets after ≈: the same amount, converted by molar mass. Blank lines part the entries; values can stand above or below the compound they belong to. Activity calls are given as the source filed them. No cut-off for these calls is given here.

Tests used:
P2X purinoceptor 7 [1] = molecular target: T1, P2X purinoceptor 7 (Homo sapiens, UniProt Q99572); test: Antagonist activity at human recombinant P2X7 receptor expressed in HEK293 cells by ethidium accumulation assay; format: functional, cell-based
T1 sequence (Q99572 whole entry): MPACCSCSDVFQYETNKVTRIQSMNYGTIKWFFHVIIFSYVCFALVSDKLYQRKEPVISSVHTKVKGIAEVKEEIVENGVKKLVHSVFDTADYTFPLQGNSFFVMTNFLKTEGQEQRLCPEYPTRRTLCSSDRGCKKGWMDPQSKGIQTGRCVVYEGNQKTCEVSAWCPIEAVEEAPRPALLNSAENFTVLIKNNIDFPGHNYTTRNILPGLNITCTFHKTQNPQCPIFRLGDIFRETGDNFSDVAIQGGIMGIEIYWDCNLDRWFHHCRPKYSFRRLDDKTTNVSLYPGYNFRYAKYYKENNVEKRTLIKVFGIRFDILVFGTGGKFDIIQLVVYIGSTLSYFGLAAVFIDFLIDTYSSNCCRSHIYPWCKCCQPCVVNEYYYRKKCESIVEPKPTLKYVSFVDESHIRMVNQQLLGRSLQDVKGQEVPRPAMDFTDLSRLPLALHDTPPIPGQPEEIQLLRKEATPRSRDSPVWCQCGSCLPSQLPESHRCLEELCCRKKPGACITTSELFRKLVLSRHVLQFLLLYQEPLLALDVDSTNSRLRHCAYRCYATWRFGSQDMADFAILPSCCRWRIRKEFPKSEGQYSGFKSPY
Summary of the method: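 Ethidium accumulation read-out: ATP activation of the receptor opens a large pore, and uptake of ethidium bromide dye into the cells is measured by fluorescence.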

MDCK = test: Efflux ratio of permeability from apical to basolateral side over basolateral to apical side in MDCK cells expressing MDR; format: ADME, cell-based, Canis lupus familiaris; details: dog
Rattus norvegicus [2] = test: (§1) Clearance in rat blood at 1 mg/kg, iv; format: ADME, organism-based; set-up: dose 1 mg/kg, route intravenous; details: in vivo
Summary of the method: (§2)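 Rat blood clearance was determined after a single iv infusion at 1 mg/kg.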

[3] = Half life in rat blood at 1 mg/kg, iv; format: ADME, organism-based; set-up: dose 1 mg/kg, route intravenous
[4] = Metabolic stability in rat liver microsomes assessed as intrinsic clearance measured per gram of tissue; format: ADME, Microsome
[5] = Clearance in rat at 3 mg/kg, po; format: ADME, organism-based; set-up: dose 3 mg/kg, route oral; details: in vivo
[6] = Lipophilicity, log D of the compound at pH 7.4; format: physicochemical; details: buffer
[7] = Half life in rat at 3 mg/kg, po; format: ADME, organism-based; set-up: dose 3 mg/kg, route oral; details: in vivo
[8] = Drug level in rat chronic joint pain model blood at 20 mg/kg, po after 1 hr; format: ADME, organism-based; set-up: dose 20 mg/kg, route oral; details: read-out: Drug uptake
Summary of the method: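 In the rat chronic joint pain model, blood concentrations were measured 1.0 h after a 20 mg/kg oral dose.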

Rattus norvegicus [9] = test: Reversal of FCA-induced hypersensitivity in rat chronic joint pain model at 20 mg/kg, po after 1 to 6 hrs; format: functional, organism-based; set-up: dose 20 mg/kg
Summary of the method: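 Chronic joint pain model in rat. Hypersensitivity was induced by intra-articular FCA, and oral dosing at 20 mg/kg began 13 days post FCA. Response was assessed at 1, 3 and 6 h post-dose. Celecoxib at 30 mg/kg po served as comparator.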

[10] = Cmax in rat at 3 mg/kg, po; format: ADME, organism-based; set-up: dose 3 mg/kg, route oral; details: in vivo
[11] = Ratio of drug level in brain to plasma in rat chronic joint pain model at 20 mg/kg, po after 1 hr; format: ADME, organism-based; set-up: dose 20 mg/kg, route oral; details: brain and plasma, read-out: BBR
P2X purinoceptor 7 [12] = molecular target: T2, P2X purinoceptor 7 (Rattus norvegicus, UniProt Q64663); test: Antagonist activity at rat recombinant P2X7 receptor; format: functional
T2 sequence (Q64663 whole entry): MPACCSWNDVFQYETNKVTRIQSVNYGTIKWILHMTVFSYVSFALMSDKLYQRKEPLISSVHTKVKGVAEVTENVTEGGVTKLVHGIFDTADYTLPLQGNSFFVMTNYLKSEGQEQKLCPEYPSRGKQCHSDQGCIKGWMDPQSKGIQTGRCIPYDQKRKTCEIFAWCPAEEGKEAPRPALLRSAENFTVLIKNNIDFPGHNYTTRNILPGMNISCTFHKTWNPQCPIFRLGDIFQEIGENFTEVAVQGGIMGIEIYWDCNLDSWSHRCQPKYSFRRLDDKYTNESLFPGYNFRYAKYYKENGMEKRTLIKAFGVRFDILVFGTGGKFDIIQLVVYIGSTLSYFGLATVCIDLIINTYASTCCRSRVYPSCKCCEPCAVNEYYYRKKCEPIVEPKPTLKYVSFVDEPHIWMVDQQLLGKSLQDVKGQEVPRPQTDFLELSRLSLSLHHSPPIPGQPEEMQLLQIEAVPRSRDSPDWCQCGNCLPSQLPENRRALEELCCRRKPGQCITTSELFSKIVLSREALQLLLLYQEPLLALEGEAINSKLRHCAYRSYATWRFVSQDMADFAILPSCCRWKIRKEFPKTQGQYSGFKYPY

[13] = as §1; format: ADME, organism-based; set-up: dose 1 mg/kg, route intravenous; details: blood; summary of the method: as §2
[14] = Half life in dog at 1 mg/kg, iv and 3 mg/kg, po; format: ADME, organism-based, Canis lupus familiaris; details: in vivo
Summary of the method: (§3)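 Cross-species pharmacokinetics (rat, dog, monkey), n = 3 per species. Parameters were derived from 1 mg/kg iv or 3 mg/kg po profiles: blood clearance, Vss, half-life and oral bioavailability.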

[15] = Solubility of the compound in FeSSIF; format: physicochemical
[16] = Oral bioavailability in monkey at 1 mg/kg, iv and 3 mg/kg, po; format: ADME, organism-based, Macaca mulatta; details: rhesus monkey, in vivo; summary of the method: as §3
[17] = Half life in rat at 1 mg/kg, iv and 3 mg/kg, po; format: ADME, organism-based; details: in vivo; summary of the method: as §3
[18] = Clearance in monkey blood at 1 mg/kg, iv and 3 mg/kg, po; format: ADME, organism-based, Macaca mulatta; details: rhesus monkey; summary of the method: as §3
[19] = Oral bioavailability in dog at 1 mg/kg, iv and 3 mg/kg, po; format: ADME, organism-based, Canis lupus familiaris; details: in vivo; summary of the method: as §3
[20] = Volume of distribution at steady state in dog at 1 mg/kg, iv and 3 mg/kg, po; format: ADME, organism-based, Canis lupus familiaris; details: in vivo, read-out: Vdss; summary of the method: as §3
[21] = Oral bioavailability in rat at 1 mg/kg, iv and 3 mg/kg, po; format: ADME, organism-based; details: in vivo; summary of the method: as §3
[22] = Volume of distribution at steady state in monkey at 1 mg/kg, iv and 3 mg/kg, po; format: ADME, organism-based, Macaca mulatta; details: rhesus monkey, in vivo, read-out: Vdss; summary of the method: as §3
[23] = Protein binding in rat plasma; format: ADME, cell-free; details: read-out: PPB (converted)
[24] = Half life in monkey at 1 mg/kg, iv and 3 mg/kg, po; format: ADME, organism-based, Macaca mulatta; details: rhesus monkey, in vivo; summary of the method: as §3
[25] = Clearance in dog blood at 1 mg/kg, iv and 3 mg/kg, po; format: ADME, organism-based, Canis lupus familiaris; summary of the method: as §3
[26] = Volume of distribution at steady state in rat at 1 mg/kg, iv and 3 mg/kg, po; format: ADME, organism-based; details: in vivo, read-out: Vdss; summary of the method: as §3
[27] = Clearance in rat blood at 1 mg/kg, iv and 3 mg/kg, po; format: ADME, organism-based; summary of the method: as §3

Structure (SMILES): Cc1cccc(N2C[C@@H](C(=O)NCc3cccc(C(F)(F)F)c3Cl)N(C)C2=O)n1
- IC50 (P2X purinoceptor 7 [1]): 79.4 nM

Structure (SMILES): CN1CCC(N2C[C@@H](C(=O)NCc3cccc(C(F)(F)F)c3Cl)N(C)C2=O)CC1
- Ratio (MDCK): 3.2
- IC50 (P2X purinoceptor 7 [1]): 31.6 nM

Structure (SMILES): CN1C(=O)C(C)(C)C[C@H]1C(=O)NCc1cccc(C(F)(F)F)c1Cl
- IC50 (P2X purinoceptor 7 [1]): 25.1 nM

Structure (SMILES): CN1C(=O)OC[C@H]1C(=O)NCc1cccc(C(F)(F)F)c1Cl
- IC50 (P2X purinoceptor 7 [1]): 15.8 nM

Structure (SMILES): CN1C(=O)N(CCN2CCOCC2)C[C@H]1C(=O)NCc1cccc(C(F)(F)F)c1Cl
- Ratio (MDCK): 11.9
- IC50 (P2X purinoceptor 7 [1]): 25.1 nM

Structure (SMILES): CN1C(=O)NC[C@H]1C(=O)NCc1ccc(Cl)cc1Cl
- half-life [14]: 5.7 h
- solubility [15]: 780 µg/mL (≈ 2580 µM)
- bioavailability [16]: 99%
- half-life [17]: 2.8 h
- clearance [18]: 7 mL/min/kg
- bioavailability [19]: 100%
- clearance [13]: 6 mL/min/kg
- half-life [3]: 2.8 h
- Vd [20]: 0.8 L/kg
- IC50 (P2X purinoceptor 7 [1]): 10 nM
- bioavailability [21]: 100%
- concentration at 1 h [8]: 56.4 µM
- Vd [22]: 1.2 L/kg
- fraction unbound [23]: 0.35
- Activity (Rattus norvegicus [9]): Active
- half-life [24]: 2.9 h
- Kp at 1 h [11]: 0.3
- clearance [25]: 2 mL/min/kg
- Vd [26]: 1.3 L/kg
- clearance [27]: 6 mL/min/kg

Structure (SMILES): CN1C(=O)NC[C@H]1C(=O)NCc1cccc(Cl)c1Cl
- IC50 (P2X purinoceptor 7 [1]): 25.1 nM

Structure (SMILES): CN1C(=O)CC[C@H]1C(=O)NCc1cccc(C(F)(F)F)c1Cl [GSK1482160]
- half-life [14]: 0.7 h
- bioavailability [16]: 57%
- half-life [17]: 1.5 h
- clearance [18]: 17 mL/min/kg
- bioavailability [19]: 69%
- Vd [20]: 0.9 L/kg
- Vd [22]: 1.1 L/kg
- half-life [24]: 0.9 h
- clearance [25]: 14 mL/min/kg
- IC50 (P2X purinoceptor 7 [12]): 251 nM
- Vd [26]: 1 L/kg
- clearance [27]: 9 mL/min/kg

The remaining compounds from weak to strong by IC50 (P2X purinoceptor 7 [1]), led by results:

- CL/F [5]: 17 mL/min/kg
- Ratio (MDCK): 4.9
- logD [6]: 2.2
- half-life [7]: 2.3 h
- IC50 (P2X purinoceptor 7 [1]): 10 nM
- concentration at 1 h [8]: 16.8 µM
- Cmax [10]: 1070 ng/mL
- Kp at 1 h [11]: < 0.1
- IC50 (P2X purinoceptor 7 [12]): 63.1 nM
Structure (SMILES): Cc1ncccc1N1C[C@@H](C(=O)NCc2ccc(Cl)cc2Cl)N(C)C1=O
- Activity (Rattus norvegicus [9]): inactive

- Ratio (MDCK): 1.9
- IC50 (P2X purinoceptor 7 [1]): 10 nM
Structure (SMILES): Cc1cc(N2C[C@@H](C(=O)NCc3cccc(C(F)(F)F)c3Cl)N(C)C2=O)ccn1

- clearance [13]: 49 mL/min/kg
- half-life [3]: 0.4 h
- IC50 (P2X purinoceptor 7 [1]): 10 nM
Structure (SMILES): CN1C[C@@H](C(=O)NCc2cccc(Cl)c2Cl)N(C)C1=O

- Ratio (MDCK): 4.4
- IC50 (P2X purinoceptor 7 [1]): 5.01 nM
Structure (SMILES): Cc1ncccc1N1C[C@@H](C(=O)NCc2cccc(C(F)(F)F)c2Cl)N(C)C1=O

- IC50 (P2X purinoceptor 7 [1]): 3.98 nM
Structure (SMILES): CN1C(=O)COC[C@H]1C(=O)NCc1cccc(C(F)(F)F)c1Cl

- Ratio (MDCK): 5.3
- IC50 (P2X purinoceptor 7 [1]): 3.98 nM
Structure (SMILES): CN1C(=O)N(c2nccn2C)C[C@H]1C(=O)NCc1cccc(C(F)(F)F)c1Cl

- Ratio (MDCK): 2.1
- IC50 (P2X purinoceptor 7 [1]): 3.98 nM
Structure (SMILES): CN1C(=O)NC[C@H]1C(=O)NCc1cccc(C(F)(F)F)c1Cl

- IC50 (P2X purinoceptor 7 [1]): 3.98 nM
Structure (SMILES): CN1C(=O)C(F)(F)C[C@H]1C(=O)NCc1cccc(C(F)(F)F)c1Cl

- IC50 (P2X purinoceptor 7 [1]): 2.51 nM
Structure (SMILES): CN1C(=O)N(c2cn(C)cn2)C[C@H]1C(=O)NCc1cccc(C(F)(F)F)c1Cl

- clearance (Rattus norvegicus [2]): 30 mL/min/kg
- half-life [3]: 0.6 h
- IC50 (P2X purinoceptor 7 [1]): 2 nM
- CLint scaled [4]: < 0.5 mL/min/g
Structure (SMILES): CN1C[C@@H](C(=O)NCc2ccc(Cl)cc2Cl)N(C)C1=O
